Laboratory results published in paper PMC8686831 (Molecular pharmaceutics, 2021).

Tests used:
[1] = tested on: healthy athymic nude mice; assay: ^127I-PARPi toxicity study in healthy mice; assay type: in vivo; conditions: 2.05 mg/kg intravenously
[2] = tested on: HCT116 p53^−/− subcutaneous xenograft tumors; assay: Survival study in subcutaneous xenograft mice; assay type: in vivo, athymic nude mice
Outline: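 Nude mice carried s.c. HCT116 p53+/+ or p53−/− xenografts (10^6 cells, 1:1 media/matrigel). At a mean tumor volume of 100 ± 10 mm3 they were randomized. Dosing was i.v. every 3–4 days for 5 cycles: approximately 74 MBq test compound in 100 μL 30% PEG300 vehicle, or vehicle alone. The p53−/− study added a stable-iodine analogue cohort (approx. 80 μg/kg). Weights were taken daily. Endpoints: distress, significant weight loss, tumor >800 mm3, or ulceration >5 mm.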

O=C(c1cccc([127I])c1)N1CCN(C(=O)c2cc(Cc3n[nH]c(=O)c4ccccc34)ccc2F)CC1 [^127I-PARPi]
Toxicity (immunohistochemical and blood chemistry analysis) ([1]; healthy mice): no toxicity was observed
Markers associated with liver toxicity (ALP, ALT, AST) ([1]; vs. vehicle): no significant variation compared to vehicle cohorts
Effect on overall / median survival compared to vehicle [2]: No significant increase in median survival
Improvement of median survival compared to vehicle control group [2]: +26%
Median survival (weeks) ([2]; i.v., ^123I-MAPi 74 MBq or ^127I-PARPi approx. 80 μg/kg, every 3–4 days, 5 cycles): 3.071 weeks
